Reference: ChEMBL document CHEMBL3603824, “Evaluation of spiropiperidine hydantoins as a novel class of antimalarial agents” (Bioorg Med Chem, 2015)
The source made the active and inactive calls. The rule behind the calls is not given here.

Assays:
Plasmodium falciparum [1] = assay: Antimalarial activity against chloroquine-sensitive Plasmodium falciparum 3D7 infected in human erythrocytes assessed as inhibition of parasite growth after 72 hrs by SYBR Green I method; type: functional, organism-based; settings: 3D7, 72 h
Summary of the method: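 P. falciparum 3D7 grown in human erythrocytes (2% hematocrit) in RPMI1640 with Hepes, hypoxanthine, glucose, bicarbonate and Albumax I under 5% CO2/5% O2/90% N2. 10 mM DMSO stocks, 3-fold serial dilutions. Quadruplicate wells at 0.5% parasitemia, 0.1% DMSO final, 72 h at 37 °C. SYBR Green I lysis buffer added, 1 h dark, fluorescence 497/520. IC50 by four-parameter logistic fit.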

Liver = assay: Half-life in mouse liver microsomes at 1 uM by LC-MS/MS analysis; type: ADME
Summary of the method: (§1)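 Compound at 1 μM with liver microsomes (mouse, rat or human), 1.2 mM NADPH, 3.3 mM MgCl2, 100 mM potassium phosphate pH 7.4, at 37 °C. Aliquots taken at 0, 5, 10, 20 and 30 min and quenched in ice-cold acetonitrile with internal standard. Centrifuged supernatant run by LC-MS/MS. Half-life from analyte/internal standard peak-area ratios.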

[2] = molecular target: Cathepsin D (Homo sapiens) (UniProt P07339); assay: Inhibition of human recombinant cathepsin D using Mca-PLGL-Dpa-AR-NH2 as substrate up to 10 uM by FRET assay
Sequence of Cathepsin D (Homo sapiens) (P07339 65-162 limits assumed): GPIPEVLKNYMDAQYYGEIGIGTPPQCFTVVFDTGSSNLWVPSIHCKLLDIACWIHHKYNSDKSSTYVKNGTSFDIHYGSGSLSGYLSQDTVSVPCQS
Sequence of Cathepsin D (Homo sapiens) (P07339 169-412 limits assumed): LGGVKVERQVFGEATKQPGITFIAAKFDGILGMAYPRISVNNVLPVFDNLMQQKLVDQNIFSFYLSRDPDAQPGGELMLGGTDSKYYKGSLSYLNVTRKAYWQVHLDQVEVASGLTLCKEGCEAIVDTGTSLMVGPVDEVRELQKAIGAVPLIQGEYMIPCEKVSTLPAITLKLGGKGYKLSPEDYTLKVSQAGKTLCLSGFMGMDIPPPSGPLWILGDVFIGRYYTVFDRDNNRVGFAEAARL
Summary of the method: (§2)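 Recombinant human cathepsin D at 20 ng/µl and cathepsin E at 1 ng/µl, each activated 30 min at RT in 0.1 M NaOAc, 0.2 M NaCl, pH 3.5. FRET substrate added at 20 uM final. Run 60 min at RT, time-resolved fluorescence Ex/Em 360/460 nm. IC50 by nonlinear regression.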

Plasmodium [3] = assay: Inhibition of Plasmodium plamepsin 2 using EDANS-CO-CH2-CH2-CO-ALERMFLSFP-Dap(DABCYL)OH as substrate up to 10 uM after 60 mins by fluorescence assay
Summary of the method: (§3)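 Recombinant PM-2 or PM-4, purified and activated at 0.3 mg/ml in pH 4.5 citrate, 0.1% Tween-20, 50 mM DTT for 40 min at RT. Then diluted in 50 mM sodium acetate pH 4.7, 0.01% Tween-20. Serially diluted compounds added, followed by peptide substrate at 20 μM final. Run 60 min at RT, fluorescence Ex/Em 360/535 nm. IC50 derived from the curve.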

Rattus norvegicus [4] = assay: Volume of distribution in Sprague-Dawley rat at 1 mg/kg, iv and 5 mg/kg, po by LC-MS analysis; type: ADME, organism-based; settings: in vivo
HepG2 = assay: Cytotoxicity against human HepG2 cells assessed as inhibition of cell viability after 72 hrs by PrestoBlue Cell Viability Reagent based assay; settings: HepG2, 72 h
Summary of the method: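 HepG2 kept in DMEM with 10% FBS and L-glutamine on poly-D-lysine at 37 °C, 5% CO2. Seeded 10,000 cells/well, allowed to adhere at least 4 h, then exposed to compound for 72 h. PrestoBlue added for 30 min at 37 °C, fluorescence Ex 560/Em 590 nm. IC50 by nonlinear regression.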

[5] = molecular target: T1, Cathepsin E (Homo sapiens) (UniProt P14091); assay: Inhibition of human recombinant cathepsin E using Mca-PLGL-Dpa-AR-NH2 as substrate up to 10 uM by FRET assay; summary of the method: as §2
T1 sequence (whole entry): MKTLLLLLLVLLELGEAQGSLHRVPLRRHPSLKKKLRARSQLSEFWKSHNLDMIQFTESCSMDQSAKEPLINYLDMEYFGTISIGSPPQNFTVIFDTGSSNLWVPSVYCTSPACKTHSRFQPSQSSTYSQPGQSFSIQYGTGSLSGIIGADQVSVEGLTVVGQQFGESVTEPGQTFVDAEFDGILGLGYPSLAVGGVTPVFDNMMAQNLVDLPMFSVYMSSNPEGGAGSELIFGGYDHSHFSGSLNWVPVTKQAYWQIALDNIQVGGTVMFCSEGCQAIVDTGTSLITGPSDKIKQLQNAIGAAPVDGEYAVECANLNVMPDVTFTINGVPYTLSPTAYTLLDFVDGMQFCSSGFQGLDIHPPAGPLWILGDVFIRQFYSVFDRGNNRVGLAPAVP

[6] = Selectivity index, ratio of IC50 for human HepG2 cells to IC50 for chloroquine-sensitive Plasmodium falciparum 3D7 infected in human erythrocytes; type: toxicity, cell-based; settings: read-out: Ratio IC50
Liver microsome [7] = assay: Half-life in human liver microsomes at 1 uM by LC-MS/MS analysis; type: ADME; summary of the method: as §1
Plasmodium [8] = assay: Inhibition of Plasmodium plamepsin 4 using EDANS-CO-CH2-CH2-CO-ALERMFLSFP-Dap(DABCYL)OH as substrate up to 10 uM after 60 mins by fluorescence assay; summary of the method: as §3
[9] = molecular target: Beta-secretase 1 (Homo sapiens) (UniProt P56817); assay: Inhibition of human recombinant BACE1 using Mca-SEVNLDAEFRK(Dnp)RR-NH2 as substrate up to 10 uM by FRET assay
Sequence of Beta-secretase 1 (Homo sapiens) (P56817 whole entry): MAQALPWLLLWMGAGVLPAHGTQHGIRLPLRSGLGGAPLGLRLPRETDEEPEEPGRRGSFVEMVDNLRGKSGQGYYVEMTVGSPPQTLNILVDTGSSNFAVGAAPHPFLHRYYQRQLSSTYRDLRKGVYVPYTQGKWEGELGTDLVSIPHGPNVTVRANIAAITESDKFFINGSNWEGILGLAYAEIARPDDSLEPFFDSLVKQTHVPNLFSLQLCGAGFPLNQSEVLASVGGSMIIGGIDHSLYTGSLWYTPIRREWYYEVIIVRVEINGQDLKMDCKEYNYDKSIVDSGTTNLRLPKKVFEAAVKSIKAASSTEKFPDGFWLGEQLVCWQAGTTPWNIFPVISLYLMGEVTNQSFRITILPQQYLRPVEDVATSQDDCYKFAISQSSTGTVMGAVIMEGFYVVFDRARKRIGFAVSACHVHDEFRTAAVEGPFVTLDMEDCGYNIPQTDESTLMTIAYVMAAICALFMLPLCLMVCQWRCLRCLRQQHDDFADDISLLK
Summary of the method: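 Recombinant human BACE1 at 20 ng/µl, activated 15 min at RT in 100 mM sodium acetate pH 4.0. FRET substrate added at 20 uM final. Run 60 min at RT, time-resolved fluorescence Ex/Em 360/460 nm. IC50 by nonlinear regression.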

Plasmodium falciparum [10] = assay: Antimalarial activity against multidrug-resistant Plasmodium falciparum Dd2 infected in human erythrocytes assessed as inhibition of parasite growth after 72 hrs by SYBR Green I method; type: functional, organism-based; settings: Dd2, 72 h
Summary of the method: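 SYBR Green I growth assay in human erythrocytes. DMSO stocks (10 mM), 3-fold serial dilutions, then diluted 500-fold into medium and added in quadruplicate. Final conditions: 2% hematocrit, 0.5% parasitemia, 0.1% DMSO. Incubated 72 h at 37 °C. Lysis buffer with SYBR Green I added, 1 h at room temperature in the dark. Fluorescence read at 497/520 nm. IC50 from four-parameter logistic nonlinear regression.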

[11] = Half-life in Sprague-Dawley rat at 1 mg/kg, iv and 5 mg/kg, po by LC-MS analysis; type: ADME, organism-based; settings: in vivo
Rattus norvegicus [12] = assay: Oral bioavailability in Sprague-Dawley rat at 5 mg/kg by LC-MS analysis; type: ADME, organism-based; settings: in vivo
Liver microsome [13] = assay: Half-life in rat liver microsomes at 1 uM by LC-MS/MS analysis; type: ADME; summary of the method: as §1

Structure (SMILES)	IC50 (Plasmodium falciparum [1])	other results
CCN1C(=O)N(CCC(C)C)C2(CCN(Cc3ccc(O)c(Cl)c3)CC2)C1=O	2600 nM	–
CCN1C(=O)N(CCC(C)C)C2(CCN(Cc3cc(F)ccc3O)CC2)C1=O	1400 nM	–
CCN1C(=O)N(CCC(C)C)C2(CCN(Cc3cc(Cl)cc(Cl)c3O)CC2)C1=O	460 nM	–
CCN1C(=O)N(CCC(C)C)C2(CCN(Cc3ccc(OC)cc3OC)CC2)C1=O	7600 nM	–
CCN1C(=O)N(CCC(C)C)C2(CCN(Cc3cc(OC)ccc3O)CC2)C1=O	560 nM	–
CC(C)CCN1C(=O)N(C(C)C)C(=O)C12CCN(Cc1cc(Cl)ccc1O)CC2	110 nM	–
CCN1C(=O)N(CCC(C)C)C2(CCN(Cc3c(O)ccc(Cl)c3Cl)CC2)C1=O	280 nM	–
CCN1C(=O)N(Cc2ccccc2)C2(CCN(Cc3cc(Cl)ccc3O)CC2)C1=O	560 nM	–
CCN1C(=O)N(CCC(C)C)C2(CCN(Cc3cccc(Cl)c3O)CC2)C1=O	1100 nM	–
CC(C)CCN1C(=O)N(CCCc2ccncc2)C(=O)C12CCN(Cc1cc(Cl)ccc1O)CC2	610 nM	–
CCN1C(=O)N(CCC(C)C)C2(CCN(Cc3cc(Br)ccc3O)CC2)C1=O	210 nM	–
CCN1C(=O)NC2(CCN(Cc3cc(Cl)ccc3O)CC2)C1=O	> 10000 nM	–
CCN1C(=O)N(CCC(C)C)C2(CCN(Cc3cc(C)ccc3O)CC2)C1=O	880 nM	–
CCN1C(=O)N(CCC(C)C)C2(CCN(Cc3ccccn3)CC2)C1=O	> 10000 nM	–
CCN1C(=O)N(CCC(C)C)C2(CCN(CCCO)CC2)C1=O	> 10000 nM	–
CCN1C(=O)N(CCC(C)C)C2(CCN(Cc3cc(O)cc(Cl)c3)CC2)C1=O	760 nM	–
CCN1C(=O)N(CCc2ccccc2)C2(CCN(Cc3cc(Cl)ccc3O)CC2)C1=O	290 nM	–
CCN1C(=O)N(CCC(C)C)C2(CCN(Cc3cccc4cc[nH]c34)CC2)C1=O	3400 nM	–
CCN1C(=O)N(CCC(C)C)C2(CCN(Cc3cc(Cl)ccc3O)CC2)C1=O	220 nM	t1/2 (Liver): 4 min; inhibition [2]: inactive; inhibition (Plasmodium [3]): inactive; Vd (Rattus norvegicus [4]): 3.7 L/kg; IC50 (HepG2): 37000 nM; inhibition [5]: inactive; selectivity ratio [6]: > 100; t1/2 (Liver microsome [7]): 9 min; inhibition (Plasmodium [8]): inactive; inhibition [9]: inactive; IC50 (Plasmodium falciparum [10]): 220 nM; half-life [11]: 16.8 min; F (Rattus norvegicus [12]): 10%; t1/2 (Liver microsome [13]): 3 min
CC(C)CCN1C(=O)N(Cc2cccnc2)C(=O)C12CCN(Cc1cc(Cl)ccc1O)CC2	840 nM	–
CCN1C(=O)N(CCC(C)C)C2(CCN(Cc3ccc(Cl)cc3O)CC2)C1=O	2100 nM	IC50 (HepG2): > 50000 nM

Structure (SMILES)	IC50 (Plasmodium falciparum [1])	other results
CCN1C(=O)N(Cc2ccc(C#N)cc2)C2(CCN(Cc3cc(Cl)ccc3O)CC2)C1=O	1500 nM	–
CCN1C(=O)N(CCC(C)C)C2(CCN(Cc3ccccc3O)CC2)C1=O	1100 nM	–
CCN1C(=O)N(CCC(C)C)C2(CCN(Cc3cc(Cl)c(Cl)cc3O)CC2)C1=O	90 nM	inhibition [2]: inactive; inhibition (Plasmodium [3]): inactive; IC50 (HepG2): > 50000 nM; inhibition [5]: inactive; selectivity ratio [6]: > 500; inhibition (Plasmodium [8]): inactive; inhibition [9]: inactive
CCN1C(=O)N(CCC(C)C)C2(CCN(Cc3cc(-c4ccccc4)ccc3O)CC2)C1=O	290 nM	IC50 (HepG2): > 50000 nM
CCN1C(=O)N(CCC(C)C)C2(CCN(C(=O)c3ccccn3)CC2)C1=O	> 10000 nM	–
CCN1C(=O)N(CCC(C)C)C2(CCN(Cc3cccc(OC)c3)CC2)C1=O	16000 nM	–
CCN1C(=O)N(CCC(C)C)C2(CCN(Cc3cccc(Cl)c3)CC2)C1=O	14000 nM	–
CCN1C(=O)N(CCC(C)C)C2(CCN(Cc3c(O)cccc3Cl)CC2)C1=O	410 nM	–
CC(C)CCN1C(=O)NC(=O)C12CCN(Cc1cc(Cl)ccc1O)CC2	> 10000 nM	–
CCN1C(=O)N(CCC(C)C)C2(CCNCC2)C1=O	> 10000 nM	–
CCN1C(=O)N(CCC(C)C)C2(CCN(C(=O)c3cc(Cl)ccc3O)CC2)C1=O	> 10000 nM	–
CCN1C(=O)N(CC)C2(CCN(Cc3cc(Cl)ccc3O)CC2)C1=O	6700 nM	–
CCN1C(=O)N(CCC(C)C)C2(CCN(Cc3cccnc3N)CC2)C1=O	> 10000 nM	–
CCN1C(=O)N(CCC(C)C)C2(CCN(Cc3cccc4cccnc34)CC2)C1=O	> 10000 nM	–
CCN1C(=O)N(c2ccccc2)C2(CCN(Cc3cc(Cl)ccc3O)CC2)C1=O	3600 nM	–
CCN1C(=O)N(CCC(C)C)C2(CCN(Cc3cccc(OC)c3O)CC2)C1=O	6000 nM	–
CCN1C(=O)N(CCC(C)C)C2(CCN(Cc3cc(Cl)cnc3N)CC2)C1=O	> 10000 nM	–
CCN1C(=O)N(CCC(C)C)C2(CCN(Cc3ccc(OC)cc3O)CC2)C1=O	940 nM	–
CCN1C(=O)N(C2CCCC2)C2(CCN(Cc3cc(Cl)ccc3O)CC2)C1=O	430 nM	–
CCN1C(=O)N(Cc2ccc(OC)cc2)C2(CCN(Cc3cc(Cl)ccc3O)CC2)C1=O	560 nM	–
CCN1C(=O)N(Cc2ccc(C(F)(F)F)cc2)C2(CCN(Cc3cc(Cl)ccc3O)CC2)C1=O	230 nM	–
